Assay results published in ChEMBL document CHEMBL1135922, “A common mechanism underlying promiscuous inhibitors from virtual and high-throughput screening” (J Med Chem, 2002).

Test: Aggregates forming ability by dynamic light scattering(DLS).
In short: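 Compound from 10 mM DMSO stock diluted into filtered KPi (5, 50 or 500 mM); dynamic light scattering at 90° detector angle, 25 °C, argon-ion laser at 514.4 nm (helium-neon 632.8 nm for dyes absorbing at 514.4 nm). Mean particle diameter by cumulant analysis; scattering intensity recorded. Each value from four or more independent measurements.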

Compound | DLS Concentration [µM]
Cc1cc(Cl)cc2c1C(=O)/C(=C1/Sc3cc(Cl)cc(C)c3C1=O)S2 | 20
Oc1ccc(/N=N/c2ccc(Br)cc2)cc1 | 10
COc1ccc2c(c1)CC[C@@H]1[C@@H]2CC[C@]2(C)[C@@H](NCCCc3ccccc3)CC[C@@H]12 | 100
C(=C1c2ccccc2-c2ccccc21)C1CCCNC1 (stereo not given) | 100
CC(C)(C)c1ccc(-c2cc(C(=O)O)cc(-c3ccc(Cl)c(Cl)c3)n2)cc1 | 50
CN(C)c1ccc(/C=C2/C(=O)Nc3ccccc32)cc1 | 30
CCCCCCC(Oc1ccc(S(=O)(=O)c2ccc(OCc3ccccc3)cc2)cc1)C(=O)O (stereo not given) | 500
CC(C)(C)c1cc(/C=C2/C(=O)Nc3ncccc32)cc(C(C)(C)C)c1O | 10
O=C1Nc2ccccc2/C1=C\c1ccc2c(c1O)CCCC2 | 40
O=C(O)COc1ccc(/N=N/c2ccc3cc(Br)ccc3c2O)cc1 | 20
Oc1oc(/C=N/c2ccc(Oc3ccccc3)cc2)c2ccccc12 | 100
O=S(=O)(O)c1cccc2cccc(Nc3ccccc3)c12 | 1000
Nc1c(/N=N/c2ccc(-c3ccc(/N=N/c4cc(S(=O)(=O)O)c5ccccc5c4N)cc3)cc2)cc(S(=O)(=O)O)c2ccccc12 | 750
O=C(Nc1nnc(Sc2nc3cc(Cl)ccc3s2)s1)c1cccs1 | 15
O=C1Nc2ccccc2/C1=C/c1ccc(-c2cccs2)s1 | 20
CC(C)c1ccc(/C=C2/C(=O)Nc3ccccc32)cc1 | 10
O=C1C2C(C(=O)N1Nc1ccc([N+](=O)[O-])cc1[N+](=O)[O-])[C@@]1(Cl)C(Cl)=C(Cl)[C@]2(Cl)C1(Cl)Cl (stereo not given in full) | 15
COC1CC[C@@]2(C)[C@@H](CC[C@@H]3[C@@H]2[C@@H](O)C[C@]2(C)[C@@H](NCCN)CC[C@@H]32)C1 (stereo not given in full) | 100
O=C(N/N=C/c1ccccc1O)C(=O)N/N=C/c1ccccc1O | 10
Cc1ccc(-c2cc(C(=O)O)cc(-c3ccc4ccccc4c3)n2)cc1 | 500
OB(O)c1cc2ccccc2s1 | 100
Oc1ccc(-c2csc(Nc3ccc(F)cc3F)n2)cc1O | 300
Oc1ccc(/N=N/c2cccc(Br)c2)cc1 | 500
CCCCc1ccc(-c2cc(C(=O)O)cc(-c3ccc(Cl)cc3)n2)cc1 | 50
CC(C)CC(Oc1ccc(OC(=O)c2cc(-c3ccc(Cl)cc3)nc(-c3ccc(Cl)cc3)c2)cc1)C(=O)O (stereo not given) | 50
COc1ccc2c(c1)CC[C@@H]1[C@@H]2CC[C@]2(C)[C@@H](NCCNc3ccc([N+](=O)[O-])cn3)CC[C@@H]12 | 40
O=C(O)c1cc(-c2ccc(Cl)cc2)nc(-c2ccc(Sc3ccc(Cl)cc3)cc2)c1 | 50
O=C(O)c1cc(-c2ccc(Cl)cc2)nc(-c2ccc(-c3ccccc3)cc2)c1 | 80
O=C1OC2(c3cc(I)c(O)c(I)c3Oc3c2cc(I)c(O)c3I)c2c(Cl)c(Cl)c(Cl)c(Cl)c21 | 500
O=C1C(I)=CC(=C(c2cc(I)c(O)c(I)c2)c2ccccc2C(=O)O)C=C1I | 10
